From ChEMBL document CHEMBL3286244, “Chlorpheniramine Analogues Reverse Chloroquine Resistance in Plasmodium falciparum by Inhibiting PfCRT” (ACS Med Chem Lett, 2014) come the findings set out here.

In experiment [1] the target is T1, Chloroquine resistance transporter (Plasmodium falciparum) (UniProt Q9N623).
T1 sequence (whole entry): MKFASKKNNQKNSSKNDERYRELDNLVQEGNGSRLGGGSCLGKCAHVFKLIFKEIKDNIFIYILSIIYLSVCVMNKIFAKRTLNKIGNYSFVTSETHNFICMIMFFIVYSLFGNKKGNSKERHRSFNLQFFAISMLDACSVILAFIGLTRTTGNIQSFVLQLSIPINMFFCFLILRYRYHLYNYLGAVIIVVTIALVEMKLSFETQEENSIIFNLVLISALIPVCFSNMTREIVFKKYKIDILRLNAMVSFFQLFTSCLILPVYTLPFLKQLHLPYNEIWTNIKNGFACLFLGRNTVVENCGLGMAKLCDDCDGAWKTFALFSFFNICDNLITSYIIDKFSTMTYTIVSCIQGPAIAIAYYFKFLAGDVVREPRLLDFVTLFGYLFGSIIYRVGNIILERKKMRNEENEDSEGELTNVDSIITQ
Nature of the experiment: Inhibition of chloroquine-resistant Plasmodium falciparum Dd2 CRT expressed in Xenopus laevis oocytes plasma membrane assessed as reduction of [3H]-chloroquine transportation at 100 uM after 1 to 2 hrs. Format: cell-based. A digest of the protocol: (§1)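 Xenopus oocytes expressing PfCRT of the CQ-resistant (PfCRTCQR) or CQ-sensitive (PfCRTCQS) form. [3H]CQ uptake measured in the presence of reverser at 100 μM extracellular.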

Experiment [2] relates to Plasmodium falciparum. Nature of the experiment: Response modification index, ratio of IC50 for Plasmodium falciparum C67G8 expressing chloroquine-resistance-conferring pfcrt alleles in presence of drug to IC50 for Plasmodium falciparum C67G8 expressing chloroquine-resistance-conferring pfcrt alleles in absence of 800 nM of drug. Type of experiment: functional. The gist of the method:
(§2)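 Proliferation assays on isogenic pfcrt transfectant lines (C4Dd2, C67G8). CQ IC50 determined with and without 800 nM test compound. RMI calculated as CQ IC50 with compound divided by CQ IC50 without compound.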

For experiment [3], the system named is Plasmodium falciparum. The experiment can be described thus: Antiplasmodial activity against Plasmodium falciparum C4Dd2 expressing chloroquine-resistance-conferring pfcrt alleles assessed as parasite growth at 800 nM after 72 hrs by SYBR Green I-based fluorescence assay relative to control. Type of experiment: functional. The gist of the method:
(§3)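 Isogenic pfcrt transfectant lines (C2GCO3 wild-type allele; C4Dd2 and C67G8 carrying CQ-resistance-conferring alleles from Dd2 or 7G8). Parasite proliferation measured in the absence of CQ with test compound at 800 nM and expressed relative to untreated control.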

Experiment [4] deals with T1, Chloroquine resistance transporter (Plasmodium falciparum). Nature of the experiment: Inhibition of chloroquine-sensitive Plasmodium falciparum D10 CRT expressed in Xenopus laevis oocytes plasma membrane assessed as reduction of [3H]-chloroquine transportation at 100 uM after 1 to 2 hrs. Type of experiment: cell-based. A digest of the protocol:
as §1

The target is the same in experiment [5]. The experiment can be described thus: Inhibition of CTR in Plasmodium falciparum C2GC03 expressing wild-type pfcrt allele assessed as increase of accumulation of [3H]-chloroquine level at 1 uM after 1 hr. A digest of the protocol: (§4)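 Isogenic pfcrt transfectant lines C2GCO3 (wild-type allele), C4Dd2 and C67G8 (CQ-resistance alleles from Dd2 or 7G8). CQ accumulation ratio measured with and without reverser. Expressed as fold increase in accumulation ratio over control.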

The test system of experiment [6] is Plasmodium falciparum. Nature of the experiment: Antiplasmodial activity against Plasmodium falciparum C67G8 expressing chloroquine-resistance-conferring pfcrt alleles assessed as parasite growth at 800 nM after 72 hrs by SYBR Green I-based fluorescence assay relative to control. Type of experiment: functional. The gist of the method:
as §3

Experiment [7] addresses T1, Chloroquine resistance transporter (Plasmodium falciparum). Nature of the experiment: Inhibition of CTR in Plasmodium falciparum C4Dd2 expressing chloroquine-resistance-conferring pfcrt alleles assessed as increase of accumulation of [3H]-chloroquine level at 1 uM after 1 hr relative to control. The gist of the method:
as §4

Experiment [8] concerns Plasmodium falciparum. The experiment can be described thus: Antiplasmodial activity against Plasmodium falciparum C2GC03 expressing wild-type pfcrt allele assessed as parasite growth at 800 nM after 72 hrs by SYBR Green I-based fluorescence assay relative to control. Format: functional. A digest of the protocol:
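Isogenic pfcrt transfectant parasite line C2GCO3 (wild-type pfcrt allele) was grown in a proliferation assay with the test compound at 800 nM and no chloroquine. Proliferation is expressed relative to untreated control.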

The subject of experiment [9] is Plasmodium falciparum. Nature of the experiment: Response modification index, ratio of IC50 for Plasmodium falciparum C4Dd2 expressing chloroquine-resistance-conferring pfcrt alleles in presence of drug to IC50 for Plasmodium falciparum C4Dd2 expressing chloroquine-resistance-conferring pfcrt alleles in absence of 800 nM of drug. Type of experiment: functional. A digest of the protocol: as §2

Experiment [10] deals with Plasmodium falciparum. The experiment can be described thus: Response modification index, ratio of IC50 for Plasmodium falciparum C2GC03 expressing wild-type pfcrt allele in presence of drug to IC50 for Plasmodium falciparum C2GC03 expressing wild-type pfcrt allele in absence of 800 nM of drug. Type of experiment: functional. A digest of the protocol:
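In a parasite proliferation assay on the isogenic pfcrt transfectant line C2GCO3 (wild-type allele), chloroquine IC50 was measured with and without the test compound at 800 nM. RMI is chloroquine IC50 with the compound divided by chloroquine IC50 without it.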

The target of experiment [11] is T1, Chloroquine resistance transporter (Plasmodium falciparum). The experiment can be described thus: Inhibition of CTR in Plasmodium falciparum C67G8 expressing chloroquine-resistance-conferring pfcrt alleles assessed as increase of accumulation of [3H]-chloroquine level at 1 uM after 1 hr relative to control. A digest of the protocol: as §4
The target of experiment [12] is Chloroquine resistance transporter (Plasmodium falciparum, UniProt Q9N623). Nature of the experiment: Inhibition of chloroquine-resistant Plasmodium falciparum Dd2 CRT expressed in Xenopus laevis oocytes plasma membrane assessed as reduction of [3H]-chloroquine transportation after 1 to 2 hrs. Format: cell-based. A digest of the protocol: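 Xenopus oocytes expressing PfCRTCQR. Inhibition of [3H]CQ uptake measured over a range of reverser concentrations. IC50 derived from concentration-response data, reported as mean ± SEM.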

The source made the active and inactive calls. No cut-off for these calls is given here.

The term IC50 denotes the concentration that gives 50% inhibition. Regarding `CCN(CC)C/C=C(\c1ccc(Cl)cc1)c1ccccn1`, the inhibition result in experiment [1], in [4] and in experiment [5] was “inactive” in each case. Also, the “Ratio IC50” value was 0.69 in the experiment with Plasmodium falciparum [2], 0.49 in the experiment with Plasmodium falciparum [9] and 1.01 with Plasmodium falciparum [10]. The figures for the Activity in the experiment with Plasmodium falciparum [3], with Plasmodium falciparum [6] and in the experiment with Plasmodium falciparum [8] were 84%, 90% and 100%, respectively. The fold change (FC) in experiment [7] is 1.6; in [11] it was 1.4. Also, the half-inhibitory concentration (IC50) in experiment [12] was found to be 321 µM.

With `COc1ccc(CCN(C)CCCC(C#N)(c2ccc(OC)c(OC)c2)C(C)C)cc1OC` (stereo unspecified), in experiment [1], the inhibition result is “Active”. Also, the Activity came out at 46% in the experiment with Plasmodium falciparum [3], 55% with Plasmodium falciparum [6] and 43% in the experiment on Plasmodium falciparum [8]. Besides, the inhibition result in experiment [5] is “inactive”. The fold change (FC) in experiment [7] stood at 3.1; in experiment [11] it was 1.9.

In the case of `CCN(CC)C/C=C(/c1ccc(Cl)cc1)c1ccccn1`, the inhibition result in experiment [1] and in experiment [4] was “inactive” in each case.

`CN(C)C/C=C(/c1cccc(Cl)c1)c1ccccn1`: the inhibition result in [1], in experiment [4] and in [5] was “inactive” in each case.

In the case of `CN(C)C/C=C(\c1cccc(Cl)c1)c1ccccn1`, the inhibition entry in [1], in experiment [4] and in experiment [5] was “inactive” each time.

As to `CN(C)CC/C=C(/c1ccc(Cl)cc1)c1ccccn1`, the inhibition result in experiment [1], in experiment [4] and in experiment [5] was “inactive” in each case.

As to `CN(C)CC/C=C(/c1cccc(Cl)c1)c1ccccn1`, the inhibition result in [1], in experiment [4] and in experiment [5] was “inactive” in each case.

With `CN(C)CC/C=C(/c1ccccn1)c1ccccc1Cl`, the inhibition result in [1], in experiment [4] and in experiment [5] was “inactive” each time.

As to `CN(C)CC/C=C(\c1ccc(Cl)cc1)c1ccccn1`, the inhibition result in [1], in [4] and in [5] was “inactive” each time.

For the compound `CN(C)CC/C=C(\c1cccc(Cl)c1)c1ccccn1`, the inhibition result in [1], in [4] and in [5] was “inactive” throughout.

In the case of `CN(C)CCC/C=C(/c1ccc(Cl)cc1)c1ccccn1`, the inhibition result in experiment [1], in [4] and in experiment [5] was “inactive” each time.

Regarding `CN(C)CCC/C=C(\c1ccc(Cl)cc1)c1ccccn1`, the inhibition entry in experiment [1], in [4] and in experiment [5] was “inactive” throughout.

As for `N#C/C=C(/c1ccccc1)c1ccccn1`, the inhibition result in experiment [1], in [4] and in experiment [5] was “inactive” in each case.

Turning to `N#C/C=C(\c1ccccc1)c1ccccn1`, the inhibition result in [1], in [4], in experiment [5], in experiment [7] and in experiment [11] was “inactive” in each case.

With `CN(C)CCC(c1cccc(Cl)c1)c1ccccn1` (racemic), the inhibition result in experiment [1], in experiment [4] and in experiment [5] was “inactive” in each case. For the same compound, the “Ratio IC50” value is recorded as 0.35 with Plasmodium falciparum [2], 0.27 with Plasmodium falciparum [9] and 0.99 in the experiment on Plasmodium falciparum [10]. Besides, the values for the Activity in the experiment with Plasmodium falciparum [3], in the experiment with Plasmodium falciparum [6] and with Plasmodium falciparum [8] were 75%, 74% and 99%, respectively. In addition, the IC50 in experiment [12] came to 63 µM.

Turning to `CCN(CC)CCC(c1ccc(Cl)cc1)c1ccccn1` (racemic), the inhibition entry in experiment [1], in experiment [4] and in experiment [5] was “inactive” throughout.

As for `CN(C)CCCC(c1ccc(Cl)cc1)c1ccccn1` (racemic), the inhibition result in experiment [1], in experiment [4] and in experiment [5] was “inactive” each time.

Consider `CN(C)CCCC(c1cccc(Cl)c1)c1cnccn1` (racemic), for which the inhibition entry in experiment [1], in experiment [4] and in experiment [5] was “inactive” throughout.

With `CN(C)CCCC(c1ccccc1)c1ccccn1` (racemic), the inhibition entry in experiment [1], in experiment [4] and in [5] was “inactive” in each case.

Take `CN(C)CCCC(c1ccccn1)c1ccccc1Cl` (racemic): the inhibition entry in experiment [1], in experiment [4] and in [5] was “inactive” each time.

On to `CN(C)CCCC(c1cccnc1)c1cccc(Cl)c1` (racemic), for which the inhibition result in experiment [1], in [4] and in experiment [5] was “inactive” each time.

`CN(C)CCCC(c1ccncc1)c1cccc(Cl)c1` (racemic): the inhibition entry in [1], in experiment [4] and in [5] was “inactive” each time.

For the compound `CN(C)CCCCCC(c1ccc(Cl)cc1)c1ccccn1` (racemic), the inhibition entry in [1], in experiment [4] and in [5] was “inactive” each time.

As for `CN(C)CCC(c1ccc(Cl)cc1)c1ccccn1` (stereo in doubt; form 1), in [1], the inhibition result is “Active”. In addition, in [5], the inhibition entry is “inactive”. Besides, the fold change (FC) in experiment [7] stood at 2.7; in [11], 2.

Take `CN(C)CCC(c1ccc(Cl)cc1)c1ccccn1` (stereo in doubt; form 1) [CHLORPHENIRAMINE]: the “Ratio IC50” value in the experiment with Plasmodium falciparum [2] was found to be 0.37; in the experiment on Plasmodium falciparum [9], 0.24; with Plasmodium falciparum [10], 1.09. Also, the Activity in the experiment with Plasmodium falciparum [3] was determined as 78%; with Plasmodium falciparum [6] it was 76%; with Plasmodium falciparum [8], 97%. Further, in [12], the half-inhibitory concentration (IC50) was 54 µM.

For `CN(C)CCC(c1ccc(Cl)cc1)c1ccccn1` (stereo in doubt; form 2), the inhibition result in [5] is “inactive”.

Regarding `COc1cc(NC(C)CCCN)c2ncccc2c1` (stereo unspecified) [PRIMAQUINE], the inhibition result in experiment [1] was “Active”. The 50% inhibitory concentration (IC50) in experiment [12] was 68 µM.

For the compound `CC(CN1c2ccccc2Sc2ccccc21)N(C)C` (stereo unspecified) [PROMETHAZINE], the inhibition result in experiment [1] was “Active”. In addition, the half-maximal inhibitory concentration (IC50) in experiment [12] worked out at 85 µM.
